Data: ChEMBL document CHEMBL4765418, “Discovery of novel quinazolinone derivatives as potential anti-HBV and anti-HCC agents” (Eur J Med Chem, 2020)
The source made the active and inactive calls. The rule behind the calls is not given here.

How the values were obtained:
[1] = Cytotoxicity against human HepG2 2.2.15 cells assessed as reduction in cell viability measured after 72 hrs by MTT assay; assay type: cell-based
Outline: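 HepG2 2.2.15 cells (HBV-producing; grown in DMEM with 10% FBS, penicillin/streptomycin and 0.38 mg/mL G418) seeded in 96-well plates and grown 24 h, then treated 72 h with compounds. Viability read by MTT absorbance at 490 nm relative to untreated cells. CC50 is the dose causing 50% cell death.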

HepG2 [2] = test: Antiproliferative activity against human HepG2 cells assessed as inhibition of cell proliferation after 72 hrs by MTT assay; assay type: functional, cell-based; conditions: HepG2, 72 h
Outline: (§1)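 Cells seeded in 96-well plates and grown 24 h to reach exponential growth, then exposed to test compounds in culture medium for 72 h. Viability read by MTT absorbance at 490 nm relative to untreated cells. IC50 is the concentration giving 50% inhibition of proliferation.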

Hepatitis B virus [3] = test: (§2) Antiviral activity against HBV infected in human HepG2.2.15 cells assessed as inhibition of DNA replication at 0.8 uM supplemented with fresh medium containing compound every 2 days for 6 days by RT-PCR analysis relative to control; assay type: functional; conditions: HepG2 2.2.15, 144 h, time 6 day
Outline: (§3)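 HepG2 2.2.15 cells (2×10^5/well, 24-well) left 24 h to recover from trypsinization, then given fresh medium with compound (single-point screen at 0.8 μM), renewed every 2 days for 6 days. Intracellular HBV DNA extracted and quantified by real-time PCR. IC50 is the dose giving 50% inhibition of DNA replication, taken from dose–response.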

Hepatitis B virus [4] = test: Antiviral activity against HBV infected in human HepG2.2.15 cells assessed as inhibition of DNA replication supplemented with fresh medium containing compound every 2 days for 6 days by RT-PCR analysis; assay type: functional, organism-based; conditions: HepG2 2.2.15; outline: as §3
[5] = Selectivity index, ratio of CC50 for human HepG2 2.2.15 cells to IC50 for antiviral activity against HBV infected in human HepG2.2.15 cells assessed as inhibition of DNA replication; assay type: toxicity, cell-based; conditions: read-out: Ratio CC50/IC50
Hepatitis B virus [6] = test: as §2, with “against lamivudine and entecavir-resistant” for “against”, “HBV harboring rtL180 M/rtM204V/rtT184L mutant” for “HBV”; assay type: functional; conditions: HepG2 2.2.15, 144 h, time 6 day
Hepatitis B virus [7] = test: Antiviral activity against HBV infected in human HepG2.2.15 cells assessed as inhibition of HBsAg production supplemented with fresh medium containing compound every 3 days for 6 days by EIA relative to control; assay type: functional, HepG2 2.2.15; conditions: time 6 day
HepG2 [8] = test: Induction of apoptosis in human HepG2 cells assessed as viable cells at 5 uM after 48 hrs by Annexin-V FITC/propidium iodide staining based flow cytometric analysis (reference value: 97.07%); conditions: HepG2, 48 h
HepG2 [9] = test: Induction of apoptosis in human HepG2 cells assessed as necrotic cells at 20 uM after 48 hrs by Annexin-V FITC/propidium iodide staining based fluorescence microscopic analysis (reference value: 0.14%); assay type: functional
HepG2 [10] = test: Induction of apoptosis in human HepG2 cells assessed as late apoptotic cells at 20 uM after 48 hrs by Annexin-V FITC/propidium iodide staining based fluorescence microscopic analysis (reference value: 1.11%); assay type: functional
HepG2 [11] = test: Induction of apoptosis in human HepG2 cells assessed as late apoptotic cells at 5 uM after 48 hrs by Annexin-V FITC/propidium iodide staining based flow cytometric analysis (reference value: 1.11%)
HepG2 [12] = test: Induction of apoptosis in human HepG2 cells assessed as late apoptotic cells at 10 uM after 48 hrs by Annexin-V FITC/propidium iodide staining based fluorescence microscopic analysis (reference value: 1.11%); assay type: functional
HepG2 [13] = test: Induction of apoptosis in human HepG2 cells assessed as viable cells at 20 uM after 48 hrs by Annexin-V FITC/propidium iodide staining based fluorescence microscopic analysis (reference value: 97.07%); assay type: functional; conditions: read-out: Activity
HepG2 [14] = test: Induction of apoptosis in human HepG2 cells assessed as early apoptotic cells at 20 uM after 48 hrs by Annexin-V FITC/propidium iodide staining based fluorescence microscopic analysis (reference value: 1.68%); assay type: functional
HepG2 [15] = test: Induction of apoptosis in human HepG2 cells assessed as down regulation of Bcl-xl expression measured after 48 hrs by Western blot analysis; assay type: functional, cell-based
Outline: (§4)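 HepG2 cells treated 5, 10 or 20 μM for 48 h, lysed; 40 μg protein/lane resolved by SDS-PAGE, transferred to PVDF, blocked in 5% nonfat milk, probed overnight at 4 °C with mouse anti-Bad, Bax, Bcl-2 or Bcl-xl, then secondary antibody 2 h. ECL detection; band densities expressed relative to GAPDH.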

HepG2 [16] = test: Induction of apoptosis in human HepG2 cells assessed as necrotic cells at 5 uM after 48 hrs by Annexin-V FITC/propidium iodide staining based flow cytometric analysis (reference value: 0.14%)
HepG2 [17] = test: Induction of apoptosis in human HepG2 cells assessed as necrotic cells at 10 uM after 48 hrs by Annexin-V FITC/propidium iodide staining based fluorescence microscopic analysis (reference value: 0.14%); assay type: functional
HepG2 [18] = test: Induction of apoptosis in human HepG2 cells assessed as up regulation of Bax expression measured after 48 hrs by Western blot analysis; assay type: functional, cell-based; outline: as §4
HepG2 [19] = test: Induction of apoptosis in human HepG2 cells assessed as down regulation of Bcl-2 expression measured after 48 hrs by Western blot analysis; assay type: functional, cell-based; outline: as §4
HepG2 [20] = test: Induction of apoptosis in human HepG2 cells assessed as early apoptotic cells at 5 uM after 48 hrs by Annexin-V FITC/propidium iodide staining based flow cytometric analysis (reference value: 1.68%)
HepG2 [21] = test: Induction of apoptosis in human HepG2 cells assessed as up regulation of Bad expression measured after 48 hrs by Western blot analysis; assay type: functional, cell-based; outline: as §4
SK-HEP1 = test: Antiproliferative activity against human SK-HEP1 cells assessed as inhibition of cell proliferation after 72 hrs by MTT assay; assay type: functional, cell-based; conditions: SK-HEP1, 72 h; outline: as §1
Huh-7 = test: Antiproliferative activity against human Huh-7 cells assessed as inhibition of cell proliferation after 72 hrs by MTT assay; assay type: functional, cell-based; conditions: Huh-7, 72 h; outline: as §1
HepG2 [22] = test: Induction of apoptosis in human HepG2 cells assessed as viable cells at 10 uM after 48 hrs by Annexin-V FITC/propidium iodide staining based fluorescence microscopic analysis (reference value: 97.07%); assay type: functional; conditions: read-out: Activity
HepG2 [23] = test: Induction of apoptosis in human HepG2 cells assessed as chromatin condensation at 5 to 20 uM after 48 hrs by Hoechst 33342 staining based fluorescence microscopic analysis; assay type: functional, cell-based; conditions: dose 5-20 µM
Outline: (§5)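 HepG2 cells (5×10^4/well, six-well) exposed to 5, 10 or 20 μM for 48 h, washed with PBS, fixed in 4% paraformaldehyde 30 min, stained with Hoechst 33342 (20 μg/mL) 15 min at room temperature in the dark. Nuclear fragmentation and chromatin condensation scored by fluorescence microscopy.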

HepG2 [24] = test: Induction of apoptosis in human HepG2 cells assessed as early apoptotic cells at 10 uM after 48 hrs by Annexin-V FITC/propidium iodide staining based fluorescence microscopic analysis (reference value: 1.68%); assay type: functional
HepG2 [25] = test: Induction of apoptosis in human HepG2 cells assessed as nuclear fragmentation at 5 to 20 uM after 48 hrs by Hoechst 33342 staining based fluorescence microscopic analysis; assay type: functional, cell-based; conditions: dose 5-20 µM; outline: as §5

In the case of `COc1ccccc1CSc1nc2ccc(OCCCN(C)C)cc2c(=O)n1Cc1cccs1`, the CC50 at 72 h [1] is reported as greater than 10 µM, the IC50 (HepG2 [2]) is reported as 8.81 µM and the inhibition at 0.8 µM (Hepatitis B virus [3]) is reported as 21.6%.
`O=c1[nH]cc(F)c(=O)[nH]1` [FLUOROURACIL] gave an IC50 (HepG2 [2]) of 8.69 µM.
`CCN(CC)CCOc1ccc2nc(SCc3ccccc3OC)n(Cc3ccco3)c(=O)c2c1` showed a CC50 at 72 h [1] greater than 10 µM, an IC50 (Hepatitis B virus [4]) of 0.77 µM and an IC50 (HepG2 [2]) of 19 µM. The inhibition at 0.8 µM (Hepatitis B virus [3]) was 52.6% and the selectivity ratio [5] was greater than 13.
`CCN(CC)CCOc1ccc2nc(SCc3ccccc3)n(Cc3ccccc3)c(=O)c2c1` gave a CC50 at 72 h [1] greater than 10 µM, an IC50 (Hepatitis B virus [4]) of 0.66 µM and an IC50 (HepG2 [2]) greater than 20 µM. The inhibition at 0.8 µM (Hepatitis B virus [3]) was 64.5% and the selectivity ratio [5] was greater than 15.2.
For `COc1ccccc1CSc1nc2ccc(OCCN(C)C)cc2c(=O)n1Cc1ccco1`, the CC50 at 72 h [1] was greater than 10 µM, the IC50 (Hepatitis B virus [4]) was 0.72 µM and the IC50 (HepG2 [2]) was greater than 100 µM. The inhibition at 0.8 µM (Hepatitis B virus [3]) was 67.1% and the selectivity ratio [5] was greater than 13.9.
Compound `CCN(CC)CCOc1ccc2nc(SCc3cc(C(C)=O)ccc3OC)n(Cc3ccco3)c(=O)c2c1` has a CC50 at 72 h [1] greater than 10 µM, an IC50 (HepG2 [2]) of 17 µM and an inhibition at 0.8 µM (Hepatitis B virus [3]) of 45.2%.
For `CCN(CC)CCOc1ccc2nc(SCc3ccccc3)n(Cc3ccco3)c(=O)c2c1`, the inhibition at 0.8 µM (Hepatitis B virus [6]) was 58.9%, the CC50 at 72 h [1] was greater than 10 µM and the “inhibition (INH)” value (Hepatitis B virus [7]) was 13.64%. It also gave an IC50 (Hepatitis B virus [4]) of 0.63 µM, an IC50 (HepG2 [2]) of 17.3 µM and an inhibition at 0.8 µM (Hepatitis B virus [3]) of 67.5%. For the same compound, the selectivity ratio [5] was greater than 15.9.
Compound `COc1ccccc1CSc1nc2ccc(OCCN(C)C)cc2c(=O)n1Cc1ccccc1` has a CC50 at 72 h [1] greater than 10 µM, an IC50 (HepG2 [2]) greater than 20 µM and an inhibition at 0.8 µM (Hepatitis B virus [3]) of 11.8%.
In the case of `CN(C)CCCOc1ccc2nc(SCc3ccccc3)n(Cc3ccco3)c(=O)c2c1`, the viability at 5 µM (HepG2 [8]) is reported as 81.5%, the inhibition at 0.8 µM (Hepatitis B virus [6]) is reported as 64% and the Activity (HepG2 [9]) is reported as 5.12%. For the same compound, the CC50 at 72 h [1] was greater than 10 µM, the Activity (HepG2 [10]) was 31.67% and the Activity (HepG2 [11]) was 4.88%. For the same compound, the Activity (HepG2 [12]) was 14.15%, the “inhibition (INH)” value (Hepatitis B virus [7]) was 4.55% and the viability at 20 µM (HepG2 [13]) was 22.9%. The Activity (HepG2 [14]) was 40.31%, the Activity (HepG2 [15]) was “Dose-dependent effect” and the IC50 (Hepatitis B virus [4]) was 0.58 µM. For the same compound, the Activity (HepG2 [16]) was 0.49%, the Activity (HepG2 [17]) was 4.5% and the Activity (HepG2 [18]) was “Dose-dependent effect”. For the same compound, the Activity (HepG2 [19]) was “Dose-dependent effect”, the Activity (HepG2 [20]) was 13.07% and the Activity (HepG2 [21]) was “Dose-dependent effect”. It also gave an IC50 (SK-HEP1) of 6.75 µM, an IC50 (HepG2 [2]) of 5.44 µM and an inhibition at 0.8 µM (Hepatitis B virus [3]) of 67.3%. The IC50 (Huh-7) was 6.42 µM, the viability at 10 µM (HepG2 [22]) was 57.5% and the Activity (HepG2 [23]) was “Active”. The Activity (HepG2 [24]) was 23.83%, the Activity (HepG2 [25]) was “Active” and the selectivity ratio [5] was greater than 17.2.
With `COc1ccc(C(C)=O)cc1CSc1nc2ccc(OCCN(C)C)cc2c(=O)n1Cc1ccccc1` the CC50 at 72 h [1] was greater than 10 µM, the IC50 (HepG2 [2]) was 19 µM and the inhibition at 0.8 µM (Hepatitis B virus [3]) was 15.6%.
With `COc1ccc(C(C)=O)cc1CSc1nc2ccc(OCCN(C)C)cc2c(=O)n1Cc1ccco1` the CC50 at 72 h [1] was greater than 10 µM, the IC50 (HepG2 [2]) was 11.3 µM and the inhibition at 0.8 µM (Hepatitis B virus [3]) was 20.7%.
For `CCN(CC)CCOc1ccc2nc(SCc3cc(C(C)=O)ccc3OC)n(Cc3ccccc3)c(=O)c2c1`, the CC50 at 72 h [1] was greater than 10 µM, the IC50 (HepG2 [2]) was greater than 20 µM and the inhibition at 0.8 µM (Hepatitis B virus [3]) was 4.93%.
